Screening data as filed in PubChem BioAssay.
This is a sample that favours compounds with a hit; in the whole collection about 1.5% have one here.
CendR NRP1 mod – modulators of CendR peptide binding to human neuropilin-1. O14786. FAM-RPARPAR peptide binding to NRP-1, fluorescence polarization. inhibition, % at 25 µM. 360,000 tested, 0.85% active. AID 602438;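 active = inhibition or corrected inhibition above about 18%, plus a signal ratio from 0.5 to 1.5, limit read from the data, passing the limit was not always enough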
MEX-5 binding – C. elegans MEX-5 TCR-2 RNA binding activity | Q9XUB2 | activity score (negative = inhibition of binding), % at 10 µM | 300,000 tested, 0.38% active | MEX-5/FITC-TCR2 RNA binding, fluorescence polarization; active compounds read low | AID 1832;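 active = inhibition past about -25% in most replicates, and total fluorescence under double the plate's negative control median, limit read from the data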
HCV core dimer – blocks dimerization of HCV core protein; TR-FRET GST/Flag-core106 dimerization, 1536-well; inhibition, % at 5 µM; 300,000 tested, 0.33% active;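 active = inhibition above the mean of all tested compounds plus 3 SD, set per screening campaign, cut at about 45% in these data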
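assay system = GST-tagged and Flag-tagged HCV core protein residues 1-106 | controls = unlabelled core106 and no-GST-core106 wells | incubation = compound-protein-antibody incubation 4 h at 22.5 °C | probe or stimulus = Eu donor and XL665 acceptor anti-tag antibodies | read-out = % inhibition based on acceptor/donor emission ratio | signal = TR-FRET 671 and 617 nm emission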
DNA FID counter – displaces DNA intercalator in HCV helicase counter-screen; inhibition, % at 7.9 µM; 290,000 tested, 0.17% active; DNA fluorescent intercalator displacement, fluorescence; AID 1845; in the data active = inhibition above about 37%;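 note: higher means more ethidium bromide displaced from hairpin DNA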
Large screens that a line does not name were inactive; ! = repeats disagree.

O=C(Nc1ccc(F)cc1F)c1cccnc1Oc1cccc(C(F)(F)F)c1	none
COc1cccc(N2C(=O)NC(=O)/C(=C/c3ccc4c(c3)Cc3ccccc3-4)C2=O)c1	MEX-5 binding -42.8
C[N+]1(CC2COC(c3ccco3)O2)CCCCC1 (stereo unspecified)	none
Cc1cc(C=C(C#N)C#N)ccc1N1CCCC1	none
CCOC(=O)c1nsnc1NCCCl	CendR NRP1 mod 22
O=C(O)COc1cc(Cl)c(Cl)cc1Cl	none (no result: MEX-5 binding, HCV core dimer, DNA FID counter)
O=C([O-])c1ccc(-[n+]2c(-c3ccccc3)cc(-c3ccccc3)cc2-c2ccccc2)cc1	none (no result: DNA FID counter)
CC(=O)c1ccc2c(c1)C1C(Cl)C(Sc3ccccc3[N+](=O)[O-])CC1C(C(=O)O)N2 (stereo unspecified)	CendR NRP1 mod 31.2 (no result: MEX-5 binding)
CCN(CC)c1ccc(N=Cc2c(O)n(Cc3ccccc3)c(=O)[nH]c2=O)cc1	MEX-5 binding -29.5!
CN1CCC(N(C)c2nc(-c3ccccc3)nc3ccccc23)CC1	DNA FID counter 62.9
COC(=O)Cn1cc(C=C2C(=O)NC(=O)NC2=O)c2ccccc21	MEX-5 binding -27.1
CN1C(=O)/C(=C/c2cccn2-c2ccc3ccccc3c2)C(=O)NC1=S	HCV core dimer 64.6
CC(=O)NC(Cc1ccc(N(CCCl)CCCl)cc1)C(=O)NC(CC(C)C)C(=O)O (stereo unspecified)	none
Cc1cc(/C=C2\C(=O)NC(=O)N(Cc3ccccc3)C2=O)c(C)n1C1CC1	MEX-5 binding -58
CCCOP(=O)(OCCC)C(NC(=O)c1cc(OC)c(OC)c(OC)c1)c1ccccc1 (stereo unspecified)	none
O=c1[nH]c(=O)n(-c2ccccc2)c(O)c1/C=C/C=Nc1ccccc1	MEX-5 binding inconclusive
